27 compounds from ChEMBL document CHEMBL1772961, “Discovery of dual target inhibitors against cyclooxygenases and leukotriene A4 hydrolyase” (J Med Chem, 2011) can be followed below.

Test [1] has as its target T1, Prostaglandin G/H synthase 2 (Homo sapiens, UniProt P35354).
T1 sequence (P35354 whole entry): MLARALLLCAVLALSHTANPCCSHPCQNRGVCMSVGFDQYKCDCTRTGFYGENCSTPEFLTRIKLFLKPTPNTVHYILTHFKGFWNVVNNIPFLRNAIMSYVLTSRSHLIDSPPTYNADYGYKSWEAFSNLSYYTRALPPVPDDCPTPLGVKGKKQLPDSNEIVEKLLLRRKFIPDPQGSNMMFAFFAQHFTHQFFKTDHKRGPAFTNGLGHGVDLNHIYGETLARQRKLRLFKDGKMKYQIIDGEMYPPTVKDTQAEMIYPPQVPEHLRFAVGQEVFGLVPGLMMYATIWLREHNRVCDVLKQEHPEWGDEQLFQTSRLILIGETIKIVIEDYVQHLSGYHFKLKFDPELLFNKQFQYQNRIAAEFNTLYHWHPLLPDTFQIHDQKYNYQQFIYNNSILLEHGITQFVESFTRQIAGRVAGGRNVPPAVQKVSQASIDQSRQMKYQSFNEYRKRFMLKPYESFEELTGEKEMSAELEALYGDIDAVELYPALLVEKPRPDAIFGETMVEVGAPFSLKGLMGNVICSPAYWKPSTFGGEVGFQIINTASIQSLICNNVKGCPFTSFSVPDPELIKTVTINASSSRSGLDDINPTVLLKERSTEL
In words: Inhibition of COX2 in human whole blood assessed as inhibition of LPS-induced PGE2 production after 24 hrs by ELISA.

For test [2], the target named is T2, Leukotriene A-4 hydrolase (Homo sapiens, UniProt P09960).
T2 sequence (P09960 whole entry): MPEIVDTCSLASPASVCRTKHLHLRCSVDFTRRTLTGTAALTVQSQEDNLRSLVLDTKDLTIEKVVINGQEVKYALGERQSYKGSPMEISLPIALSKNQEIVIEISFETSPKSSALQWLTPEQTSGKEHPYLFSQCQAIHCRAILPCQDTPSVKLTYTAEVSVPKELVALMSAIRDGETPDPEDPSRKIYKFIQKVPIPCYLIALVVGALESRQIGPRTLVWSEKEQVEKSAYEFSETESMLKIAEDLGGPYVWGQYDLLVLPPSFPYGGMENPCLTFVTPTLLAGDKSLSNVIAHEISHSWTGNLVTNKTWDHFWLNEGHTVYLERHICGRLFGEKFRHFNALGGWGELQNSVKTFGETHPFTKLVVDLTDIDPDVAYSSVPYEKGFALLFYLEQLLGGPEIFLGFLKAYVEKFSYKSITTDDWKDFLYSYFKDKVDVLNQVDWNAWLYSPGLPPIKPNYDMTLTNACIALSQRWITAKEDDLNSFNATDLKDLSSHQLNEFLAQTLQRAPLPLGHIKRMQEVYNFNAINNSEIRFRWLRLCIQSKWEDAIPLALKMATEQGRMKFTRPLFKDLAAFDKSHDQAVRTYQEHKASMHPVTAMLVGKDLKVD
In words: Inhibition of LTA4 hydrolase in human whole blood assessed as inhibition of calcium ionophore A23187-induced LTB4 production after 0.5 hrs by ELISA.

Test [3] addresses T1, Prostaglandin G/H synthase 2. Description: Inhibition of purified COX2 assessed as formation of oxidized TMPD during reduction og PGG2 to PGH2 preincubated for 15 mins by chromogenic assay.
Test [4] addresses Prostaglandin G/H synthase 1 (Homo sapiens, UniProt P23219). In words: Inhibition of purified COX1 assessed as formation of oxidized TMPD during reduction og PGG2 to PGH2 preincubated for 15 mins by chromogenic assay. In outline:
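Purified COX-1, approx 20 units, in 100 mM Tris pH 8 with 2 mM genapol X-100 and 1 μM hematin. Compounds in DMSO (5% final) preincubated 15 min at 25 °C. TMPD then added, reaction started with arachidonic acid. Initial rate of TMPD oxidation read at 610 nm over first 36 s. Nonenzymatic oxidation without enzyme subtracted before computing percent inhibition.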

The target of test [5] is T2, Leukotriene A-4 hydrolase. Description: Inhibition of human LTA4 hydrolase activity assessed as LTB4 production after 15 mins by ELISA.

Sequence of Prostaglandin G/H synthase 1 (P23219 whole entry): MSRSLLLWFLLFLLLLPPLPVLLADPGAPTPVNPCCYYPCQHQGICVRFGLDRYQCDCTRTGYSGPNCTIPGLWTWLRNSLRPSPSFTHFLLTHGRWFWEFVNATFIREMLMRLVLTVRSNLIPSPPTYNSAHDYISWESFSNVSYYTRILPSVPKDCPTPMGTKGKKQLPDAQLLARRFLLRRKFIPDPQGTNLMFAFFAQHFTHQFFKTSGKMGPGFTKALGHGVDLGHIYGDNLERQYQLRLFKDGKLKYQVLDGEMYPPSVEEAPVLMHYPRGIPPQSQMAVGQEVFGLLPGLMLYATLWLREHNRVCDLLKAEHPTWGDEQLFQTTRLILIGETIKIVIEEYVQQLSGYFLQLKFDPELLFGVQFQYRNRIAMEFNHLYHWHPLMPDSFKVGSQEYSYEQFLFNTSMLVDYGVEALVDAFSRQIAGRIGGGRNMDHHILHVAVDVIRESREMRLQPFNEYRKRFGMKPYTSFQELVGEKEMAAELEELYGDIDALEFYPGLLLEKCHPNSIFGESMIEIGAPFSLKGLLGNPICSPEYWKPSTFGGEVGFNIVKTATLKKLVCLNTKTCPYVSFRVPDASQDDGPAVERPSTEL

For the compound `c1ccc(Oc2ccc(OCCN3CCCC3)cc2)cc1`, the IC50 in test [1] is over 100 µM; in test [2] it was 0.78 µM; in test [3], over 100 µM; in test [4] it was over 100 µM.
`O=[N+]([O-])c1ccccc1Oc1ccc(OCCN2CCCC2)cc1`: the IC50 in test [1] was 8.4 µM; in test [5] it was 0.68 µM; in test [2], 6.9 µM; in test [3], 7.7 µM; in test [4], 61 µM.
As for `O=[N+]([O-])c1cccc(Oc2ccc(OCCN3CCCC3)cc2)c1`, the IC50 in test [1] was 13 µM; in test [5], 0.47 µM; in test [2], 1.4 µM; in test [3] it was over 100 µM; in test [4], over 100 µM.
Take `O=[N+]([O-])c1ccc(Oc2ccc(OCCN3CCCC3)cc2)cc1`: the IC50 is over 100 µM in test [1]; 0.37 µM in test [5]; 0.69 µM in test [2]; 35.3 µM in test [3]; 20.4 µM in test [4].
Regarding `O=[N+]([O-])c1ccc(Oc2ccc(OCCN3CCCC3)cc2)c([N+](=O)[O-])c1`, the IC50 in test [1], in test [5], in test [2], in test [3] and in test [4] was over 100 µM throughout.
With `c1ccc(Oc2ccc(OCCN3CCCC3)cc2)nc1`, the IC50 in test [1] is over 100 µM; in test [5], 0.77 µM; in test [2], 0.18 µM; in test [3], 34.4 µM; in test [4] it was over 100 µM.
Regarding `c1cc(Oc2ccc(OCCN3CCCC3)cc2)ccn1`, the IC50 was over 100 µM in test [1]; 0.58 µM in test [5]; 0.67 µM in test [2]; over 100 µM in test [3]; over 100 µM in test [4].
As to `CS(=O)(=O)c1ccccc1Oc1ccc(OCCN2CCCC2)cc1`, the IC50 in test [1], in test [5], in test [2], in test [3] and in test [4] was over 100 µM in each case.
Regarding `CS(=O)(=O)c1cccc(Oc2ccc(OCCN3CCCC3)cc2)c1`, the IC50 in test [1], in test [5], in test [2], in test [3] and in test [4] was over 100 µM in each case.
On to `CS(=O)(=O)c1ccc(Oc2ccc(OCCN3CCCC3)cc2)cc1`, for which the IC50 in test [1], in test [5], in test [2], in test [3] and in test [4] was over 100 µM throughout.
`CS(=O)(=O)c1ccc(Oc2ccc(OCCN3CCCC3)cc2)c([N+](=O)[O-])c1`: the IC50 in test [1], in test [5], in test [2], in test [3] and in test [4] was over 100 µM in each case.
As to `c1cnc(Oc2ccc(OCCN3CCCC3)cc2)cn1`, the IC50 in test [1] was over 100 µM; in test [5], 4.3 µM; in test [2] it was over 100 µM; in test [3], 61.6 µM; in test [4], over 100 µM.
Turning to `O=[N+]([O-])c1cccnc1Oc1ccc(OCCN2CCCC2)cc1`, the IC50 was over 100 µM in test [1]; 2.5 µM in test [5]; 34 µM in test [2]; over 100 µM in test [3]; over 100 µM in test [4].
With `FC(F)(F)c1ccccc1Oc1ccc(OCCN2CCCC2)cc1`, the IC50 in test [1] is 5 µM; in test [5], 0.22 µM; in test [2], 0.73 µM; in test [3], 41.4 µM; in test [4] it was over 100 µM.
Turning to `FC(F)(F)c1cccc(Oc2ccc(OCCN3CCCC3)cc2)c1`, the IC50 in test [1] is over 100 µM; in test [5] it was 0.54 µM; in test [2] it was over 100 µM; in test [3] it was over 100 µM; in test [4], over 100 µM.
In the case of `FC(F)(F)c1ccc(Oc2ccc(OCCN3CCCC3)cc2)cc1`, the IC50 in test [1] is over 100 µM; in test [5] it was 0.39 µM; in test [2], 2 µM; in test [3] it was over 100 µM; in test [4], over 100 µM.
For `Fc1ccc(Oc2ccc(OCCN3CCCC3)cc2)cc1`, the IC50 in test [1] is over 100 µM; in test [5], 0.08 µM; in test [2], 0.99 µM; in test [3], over 100 µM; in test [4], over 100 µM.
Take `Clc1ccc(Oc2ccc(OCCN3CCCC3)cc2)cc1`: the IC50 in test [1] was 22 µM; in test [5], 0.04 µM; in test [2], 0.73 µM; in test [3], over 100 µM; in test [4], over 100 µM.
`Brc1ccc(Oc2ccc(OCCN3CCCC3)cc2)cc1`: the IC50 in test [1] is 5.1 µM; in test [5], 0.11 µM; in test [2] it was 0.29 µM; in test [3], over 100 µM; in test [4], over 100 µM.
Turning to `Nc1ccccc1Oc1ccc(OCCN2CCCC2)cc1`, the IC50 in test [1] was over 100 µM; in test [5], 0.63 µM; in test [2], 0.11 µM; in test [3] it was over 100 µM; in test [4], over 100 µM.
In the case of `Nc1cccc(Oc2ccc(OCCN3CCCC3)cc2)c1`, the IC50 was over 100 µM in test [1]; 0.69 µM in test [5]; 0.97 µM in test [2]; over 100 µM in test [3]; over 100 µM in test [4].
Regarding `Nc1ccc(Oc2ccc(OCCN3CCCC3)cc2)cc1`, the IC50 in test [1] was over 100 µM; in test [5] it was 0.32 µM; in test [2] it was 0.029 µM; in test [3] it was 36.3 µM; in test [4] it was 1.9 µM.
Take `CS(=O)(=O)N(c1ccccc1Oc1ccc(OCCN2CCCC2)cc1)S(C)(=O)=O`: the IC50 in test [1], in test [5], in test [2], in test [3] and in test [4] was over 100 µM throughout.
Consider `CS(=O)(=O)N(c1cccc(Oc2ccc(OCCN3CCCC3)cc2)c1)S(C)(=O)=O`, for which the IC50 in test [1], in test [5], in test [2], in test [3] and in test [4] was over 100 µM in each case.
As to `CS(=O)(=O)Nc1ccc(Oc2ccc(OCCN3CCCC3)cc2)cc1`, the IC50 is over 100 µM in test [1]; 3.4 µM in test [5]; 2.1 µM in test [2]; over 100 µM in test [3]; over 100 µM in test [4].
As to `CN(c1ccccc1Oc1ccc(OCCN2CCCC2)cc1)S(C)(=O)=O`, the IC50 was over 100 µM in test [1]; over 100 µM in test [5]; over 100 µM in test [2]; 92 µM in test [3]; over 100 µM in test [4].
Regarding `CS(=O)(=O)Nc1ccc([N+](=O)[O-])cc1Oc1ccccc1` [NIMESULIDE], the IC50 in test [5] and in test [2] was over 100 µM throughout.
